Experiment [1] relates to Tyrosine-protein kinase ABL1 (Homo sapiens), P00519 [M351T]. The experiment is described as follows: Competitive binding affinity to ABL1 M351T mutant (unknown origin) at 10 uM in presence of ATP relative to control.
Experiment [2] has as its system Mast/stem cell growth factor receptor Kit (Homo sapiens), P10721 [V559D]. As to the kind of experiment: Competitive binding affinity to KIT V559D mutant (unknown origin) at 10 uM in presence of ATP relative to control.
The target of experiment [3] is T1, Activin receptor type-1B (Homo sapiens) (UniProt P36896).
T1 sequence (whole entry): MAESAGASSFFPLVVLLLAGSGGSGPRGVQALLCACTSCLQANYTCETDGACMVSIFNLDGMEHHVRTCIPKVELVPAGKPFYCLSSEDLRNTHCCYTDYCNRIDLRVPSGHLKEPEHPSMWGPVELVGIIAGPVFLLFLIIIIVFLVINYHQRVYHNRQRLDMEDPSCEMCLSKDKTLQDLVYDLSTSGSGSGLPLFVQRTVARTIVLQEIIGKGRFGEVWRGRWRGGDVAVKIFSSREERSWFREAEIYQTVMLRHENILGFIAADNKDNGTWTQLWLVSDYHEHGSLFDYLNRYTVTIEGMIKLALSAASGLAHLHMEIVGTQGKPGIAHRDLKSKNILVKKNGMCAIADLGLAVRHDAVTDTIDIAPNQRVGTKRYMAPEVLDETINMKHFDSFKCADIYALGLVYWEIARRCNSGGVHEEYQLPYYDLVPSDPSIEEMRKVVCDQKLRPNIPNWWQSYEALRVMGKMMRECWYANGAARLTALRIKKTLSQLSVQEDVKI
As to the kind of experiment: Competitive binding affinity to ACVR1B (unknown origin) at 10 uM in presence of ATP relative to control.

Experiment [4] concerns T2, Receptor-type tyrosine-protein kinase FLT3 (Homo sapiens), P36888 [N841I].
T2 sequence (whole entry): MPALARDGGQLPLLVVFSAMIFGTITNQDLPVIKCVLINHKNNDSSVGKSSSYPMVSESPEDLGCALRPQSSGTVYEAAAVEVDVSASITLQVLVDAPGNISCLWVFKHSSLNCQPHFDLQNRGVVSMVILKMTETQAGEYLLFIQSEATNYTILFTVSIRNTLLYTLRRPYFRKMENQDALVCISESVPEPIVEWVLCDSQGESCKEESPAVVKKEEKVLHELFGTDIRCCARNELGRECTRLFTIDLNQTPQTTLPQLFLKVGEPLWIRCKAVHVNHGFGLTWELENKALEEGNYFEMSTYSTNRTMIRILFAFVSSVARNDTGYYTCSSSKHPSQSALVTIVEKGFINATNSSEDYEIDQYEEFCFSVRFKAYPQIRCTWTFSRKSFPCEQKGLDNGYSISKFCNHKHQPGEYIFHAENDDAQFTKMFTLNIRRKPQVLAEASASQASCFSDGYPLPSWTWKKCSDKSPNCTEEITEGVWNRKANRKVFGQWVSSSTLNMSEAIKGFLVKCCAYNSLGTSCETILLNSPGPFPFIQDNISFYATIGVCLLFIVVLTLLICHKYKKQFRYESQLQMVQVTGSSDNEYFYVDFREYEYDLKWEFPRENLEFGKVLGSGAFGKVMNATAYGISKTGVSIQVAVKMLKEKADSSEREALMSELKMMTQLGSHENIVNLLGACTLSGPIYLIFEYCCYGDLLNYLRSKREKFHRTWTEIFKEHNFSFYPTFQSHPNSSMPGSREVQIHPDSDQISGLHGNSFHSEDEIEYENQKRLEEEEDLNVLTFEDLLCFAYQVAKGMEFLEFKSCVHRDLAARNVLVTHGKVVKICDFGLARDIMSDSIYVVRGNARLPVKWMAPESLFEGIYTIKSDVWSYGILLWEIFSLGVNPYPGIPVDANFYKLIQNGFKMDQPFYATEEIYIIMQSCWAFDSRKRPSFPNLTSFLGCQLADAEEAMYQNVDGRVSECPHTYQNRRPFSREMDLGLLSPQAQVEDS
As to the kind of experiment: Competitive binding affinity to FLT3 N841I mutant (unknown origin) at 10 uM in presence of ATP relative to control.

The target in experiment [5] is T3, Serine/threonine-protein kinase 4 (Homo sapiens) (UniProt Q13043).
T3 sequence (whole entry): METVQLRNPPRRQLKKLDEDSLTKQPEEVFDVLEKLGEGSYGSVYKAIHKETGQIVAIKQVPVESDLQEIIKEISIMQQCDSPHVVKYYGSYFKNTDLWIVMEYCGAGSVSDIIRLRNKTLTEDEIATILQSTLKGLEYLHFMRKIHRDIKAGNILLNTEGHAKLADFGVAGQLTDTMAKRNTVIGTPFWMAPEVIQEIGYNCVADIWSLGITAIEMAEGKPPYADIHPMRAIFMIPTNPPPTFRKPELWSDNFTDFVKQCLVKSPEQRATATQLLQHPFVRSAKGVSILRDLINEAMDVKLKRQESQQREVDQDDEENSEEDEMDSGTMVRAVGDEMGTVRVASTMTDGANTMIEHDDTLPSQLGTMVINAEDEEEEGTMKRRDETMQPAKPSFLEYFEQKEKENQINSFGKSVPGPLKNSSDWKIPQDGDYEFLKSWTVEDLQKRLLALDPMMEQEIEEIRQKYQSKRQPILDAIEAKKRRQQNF
The experiment is described as follows: Competitive binding affinity to STK4 (unknown origin) at 10 uM in presence of ATP relative to control.

The target of experiment [6] is Mitogen-activated protein kinase 7 (Homo sapiens, UniProt Q13164). The experiment is described as follows: Competitive binding affinity to ERK5 (unknown origin) at 10 uM in presence of ATP relative to control.
Chain of Mitogen-activated protein kinase 7 (Q13164 2-816 limits assumed): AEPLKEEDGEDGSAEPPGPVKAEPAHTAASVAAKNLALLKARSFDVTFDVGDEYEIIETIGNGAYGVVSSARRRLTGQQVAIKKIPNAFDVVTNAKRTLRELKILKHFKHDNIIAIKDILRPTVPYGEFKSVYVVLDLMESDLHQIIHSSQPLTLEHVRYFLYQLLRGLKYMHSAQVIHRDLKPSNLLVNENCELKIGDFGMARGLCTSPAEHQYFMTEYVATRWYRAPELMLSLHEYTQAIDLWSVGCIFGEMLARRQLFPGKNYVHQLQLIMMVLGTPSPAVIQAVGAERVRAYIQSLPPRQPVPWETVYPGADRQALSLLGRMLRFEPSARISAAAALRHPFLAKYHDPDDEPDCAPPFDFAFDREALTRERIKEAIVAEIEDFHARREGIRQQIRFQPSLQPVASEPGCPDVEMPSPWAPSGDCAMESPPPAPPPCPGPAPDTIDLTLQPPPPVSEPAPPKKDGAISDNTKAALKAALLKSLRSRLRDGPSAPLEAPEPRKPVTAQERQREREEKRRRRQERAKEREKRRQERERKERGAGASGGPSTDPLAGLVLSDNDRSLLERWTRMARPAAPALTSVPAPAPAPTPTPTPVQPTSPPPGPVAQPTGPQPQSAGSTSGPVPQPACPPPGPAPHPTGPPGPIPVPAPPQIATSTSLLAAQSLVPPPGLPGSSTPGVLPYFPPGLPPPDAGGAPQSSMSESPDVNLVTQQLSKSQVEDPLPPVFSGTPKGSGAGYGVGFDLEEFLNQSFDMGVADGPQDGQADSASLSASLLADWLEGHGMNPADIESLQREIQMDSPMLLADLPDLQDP
Experiment [7] has as its target Mitogen-activated protein kinase 4 (Homo sapiens, UniProt P31152). As to the kind of experiment: Competitive binding affinity to ERK4 (unknown origin) at 10 uM in presence of ATP relative to control.
In experiment [8] the target is Mitogen-activated protein kinase kinase kinase 10 (Homo sapiens) (UniProt Q02779). As to the kind of experiment: Competitive binding affinity to MLK2 (unknown origin) at 10 uM in presence of ATP relative to control.
Chain of Mitogen-activated protein kinase kinase kinase 10 (Homo sapiens) (Q02779 whole entry, looked up): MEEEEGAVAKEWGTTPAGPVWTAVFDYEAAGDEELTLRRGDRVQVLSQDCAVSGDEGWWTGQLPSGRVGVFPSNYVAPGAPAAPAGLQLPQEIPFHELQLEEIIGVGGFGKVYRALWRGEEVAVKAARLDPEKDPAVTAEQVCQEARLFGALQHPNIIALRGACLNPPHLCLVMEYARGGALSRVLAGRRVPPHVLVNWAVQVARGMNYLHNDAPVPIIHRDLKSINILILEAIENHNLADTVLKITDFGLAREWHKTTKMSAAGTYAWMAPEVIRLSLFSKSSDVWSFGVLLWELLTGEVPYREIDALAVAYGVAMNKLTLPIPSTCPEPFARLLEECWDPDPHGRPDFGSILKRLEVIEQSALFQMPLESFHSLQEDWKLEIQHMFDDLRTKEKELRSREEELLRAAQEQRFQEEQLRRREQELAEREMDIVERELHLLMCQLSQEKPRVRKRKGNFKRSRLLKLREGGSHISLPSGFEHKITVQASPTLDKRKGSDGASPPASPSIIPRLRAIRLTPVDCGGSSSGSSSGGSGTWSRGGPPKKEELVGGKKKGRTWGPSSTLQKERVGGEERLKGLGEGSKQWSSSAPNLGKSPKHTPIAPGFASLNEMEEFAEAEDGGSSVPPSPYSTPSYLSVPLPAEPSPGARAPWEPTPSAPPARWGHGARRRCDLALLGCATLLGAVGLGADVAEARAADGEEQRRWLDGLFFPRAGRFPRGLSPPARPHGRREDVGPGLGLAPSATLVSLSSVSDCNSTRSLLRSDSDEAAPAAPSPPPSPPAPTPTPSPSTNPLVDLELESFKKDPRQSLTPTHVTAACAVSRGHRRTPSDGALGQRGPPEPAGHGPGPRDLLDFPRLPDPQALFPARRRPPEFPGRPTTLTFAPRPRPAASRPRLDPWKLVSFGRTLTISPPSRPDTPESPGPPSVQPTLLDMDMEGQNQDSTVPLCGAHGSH
Experiment [9] concerns the target Dual specificity tyrosine-phosphorylation-regulated kinase 1B (Homo sapiens) (UniProt Q9Y463). The experiment is described as follows: Competitive binding affinity to DYRK1B (unknown origin) at 10 uM in presence of ATP relative to control.
The target in experiment [10] is T3, Serine/threonine-protein kinase 4 (Homo sapiens). As to the kind of experiment: Competitive binding affinity to MST1 (unknown origin) at 10 uM in presence of ATP relative to control.
Experiment [11] concerns the target Cyclin-dependent kinase 2/cyclin E1 (Homo sapiens, UniProt P24941). The experiment is described as follows: Inhibition of human recombinant CDK2/GST-tagged cyclin E expressed in baculovirus infected insect cells assessed as inhibition of 6XHis-tagged retinoblastoma protein (386 to 928) phosphorylation after 30 mins by scintillation counting analysis in presence of [gamma-33P]-ATP. The essentials: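 CDK2 activity was measured as phosphorylation of a 6-histidine-tagged truncated retinoblastoma protein (amino acids 386–928) using [γ-33P]ATP.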

Where only a bound is given, the exact number is not on record here.

Chain of Dual specificity tyrosine-phosphorylation-regulated kinase 1B (Homo sapiens) (Q9Y463 whole entry, looked up): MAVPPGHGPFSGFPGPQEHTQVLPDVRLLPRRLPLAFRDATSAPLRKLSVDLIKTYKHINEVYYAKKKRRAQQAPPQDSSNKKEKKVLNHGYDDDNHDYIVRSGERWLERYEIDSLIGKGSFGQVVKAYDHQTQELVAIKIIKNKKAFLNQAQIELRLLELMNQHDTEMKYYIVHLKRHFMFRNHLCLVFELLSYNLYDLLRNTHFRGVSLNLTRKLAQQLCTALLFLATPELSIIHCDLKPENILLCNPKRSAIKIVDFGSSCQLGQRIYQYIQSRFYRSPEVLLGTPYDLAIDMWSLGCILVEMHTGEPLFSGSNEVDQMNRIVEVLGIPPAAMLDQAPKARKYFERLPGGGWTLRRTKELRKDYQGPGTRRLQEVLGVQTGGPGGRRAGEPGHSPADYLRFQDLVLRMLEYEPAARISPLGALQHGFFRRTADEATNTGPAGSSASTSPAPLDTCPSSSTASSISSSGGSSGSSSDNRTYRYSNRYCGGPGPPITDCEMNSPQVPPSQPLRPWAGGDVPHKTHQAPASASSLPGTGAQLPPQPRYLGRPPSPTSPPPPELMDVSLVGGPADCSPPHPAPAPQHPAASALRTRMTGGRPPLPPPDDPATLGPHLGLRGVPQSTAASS
Chain of Mitogen-activated protein kinase 4 (P31152 whole entry): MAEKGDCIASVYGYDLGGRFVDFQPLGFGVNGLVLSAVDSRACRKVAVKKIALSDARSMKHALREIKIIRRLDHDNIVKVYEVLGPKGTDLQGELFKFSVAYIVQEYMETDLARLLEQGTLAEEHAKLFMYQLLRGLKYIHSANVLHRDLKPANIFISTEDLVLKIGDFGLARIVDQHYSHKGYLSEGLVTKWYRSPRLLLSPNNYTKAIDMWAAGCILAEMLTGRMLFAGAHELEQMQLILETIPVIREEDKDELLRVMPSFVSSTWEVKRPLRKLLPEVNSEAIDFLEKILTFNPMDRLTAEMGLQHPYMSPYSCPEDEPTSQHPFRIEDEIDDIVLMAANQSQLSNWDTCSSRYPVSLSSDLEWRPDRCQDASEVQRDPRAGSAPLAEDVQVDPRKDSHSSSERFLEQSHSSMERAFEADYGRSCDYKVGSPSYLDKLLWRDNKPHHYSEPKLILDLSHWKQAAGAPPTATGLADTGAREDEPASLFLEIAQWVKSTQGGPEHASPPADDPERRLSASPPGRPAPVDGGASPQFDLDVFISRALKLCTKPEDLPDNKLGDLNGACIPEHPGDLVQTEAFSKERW
Chain of Mast/stem cell growth factor receptor Kit (Homo sapiens), P10721 [V559D] (P10721 whole entry V559D): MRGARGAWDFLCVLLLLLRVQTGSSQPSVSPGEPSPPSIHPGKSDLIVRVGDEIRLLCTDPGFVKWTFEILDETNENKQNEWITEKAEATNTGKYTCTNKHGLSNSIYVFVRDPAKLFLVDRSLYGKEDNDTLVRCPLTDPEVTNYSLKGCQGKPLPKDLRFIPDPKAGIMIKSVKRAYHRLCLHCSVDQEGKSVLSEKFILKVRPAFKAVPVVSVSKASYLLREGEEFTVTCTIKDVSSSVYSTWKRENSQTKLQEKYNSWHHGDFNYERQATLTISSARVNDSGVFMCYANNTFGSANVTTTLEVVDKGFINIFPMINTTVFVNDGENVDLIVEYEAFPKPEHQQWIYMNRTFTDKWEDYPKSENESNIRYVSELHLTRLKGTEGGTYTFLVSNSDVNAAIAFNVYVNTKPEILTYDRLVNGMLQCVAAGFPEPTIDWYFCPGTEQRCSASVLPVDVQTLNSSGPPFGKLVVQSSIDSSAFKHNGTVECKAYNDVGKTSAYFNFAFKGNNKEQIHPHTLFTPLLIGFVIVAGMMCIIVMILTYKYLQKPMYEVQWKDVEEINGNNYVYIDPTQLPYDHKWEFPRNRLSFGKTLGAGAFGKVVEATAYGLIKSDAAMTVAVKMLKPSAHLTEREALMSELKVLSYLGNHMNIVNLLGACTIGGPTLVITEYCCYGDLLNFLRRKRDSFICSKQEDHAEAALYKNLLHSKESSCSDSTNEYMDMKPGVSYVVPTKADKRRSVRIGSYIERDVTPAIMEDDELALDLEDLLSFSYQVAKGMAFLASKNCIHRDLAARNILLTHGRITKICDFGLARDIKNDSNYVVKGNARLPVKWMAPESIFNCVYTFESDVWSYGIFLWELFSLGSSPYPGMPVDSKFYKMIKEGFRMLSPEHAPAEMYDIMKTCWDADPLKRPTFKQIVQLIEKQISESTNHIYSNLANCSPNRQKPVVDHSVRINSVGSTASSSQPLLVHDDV

In the case of `O[C@H]1CC[C@H](Nc2nccc(-c3n[nH]c4ccccc34)n2)CC1`, the inhibition in experiment [1] was under 50%; in [2] it was 99%; in experiment [3], under 50%; in experiment [4] it was 100%; in [5], under 50%.

Regarding `O[C@H]1CC[C@H](Nc2nccc(-n3ccc4ccccc43)n2)CC1`, the inhibition is under 50% in experiment [1]; under 50% in [6]; 63% in [7]; under 50% in experiment [8]; 100% in experiment [9]; under 50% in experiment [10]. Also, the inhibition in experiment [2] is 73%; in [3], under 50%; in experiment [4], under 50%.

With `O[C@H]1CC[C@H](Nc2nccc(-n3ncc4ccccc43)n2)CC1`, the inhibition in experiment [1] was under 50%; in [6], 79%; in experiment [7] it was 99%; in [8], under 50%; in [9], 99%; in [10], under 50%. Also, the inhibition in [2] is 92%; in experiment [3] it was under 50%; in experiment [4], 97%.

`O[C@H]1CC[C@H](Nc2nccc(-n3nnc4ccccc43)n2)CC1`: the inhibition in [1] was under 50%; in experiment [6] it was 100%; in [7], 100%; in [8], under 50%; in [9], 100%; in experiment [10], under 50%. The figures for the inhibition in experiment [2], in experiment [3] and in [4] were 91%, under 50% and 98%, respectively. In [11], the half-inhibitory concentration (IC50) turned out to be 430 nM.

Regarding `O=C([C@H]1CC[C@H](Nc2nccc(-n3nnc4ccccc43)n2)CC1)N1CCOCC1`, in experiment [11], the IC50 is 2000 nM. Moreover, in [5], the inhibition is under 50%.

On to `CS(=O)(=O)CCCOc1cccc2c1ccn2-c1ccnc(N[C@H]2CC[C@H](C(=O)N3CCC(O)CC3)CC2)n1`, for which the inhibition in experiment [6] and in experiment [7] was over 85% throughout.

Take `N[C@H]1CC[C@H](Nc2nccc(-n3nnc4ccccc43)n2)CC1`: in experiment [11], the concentration for half-maximal inhibition (IC50) worked out at 360 nM. Further, the inhibition in experiment [5] is under 50%.

Usually inhibition stands for the change of the read-out against control, counted positive when it falls. The term IC50 denotes the point on the concentration scale where inhibition reaches its midpoint.

These data come from ChEMBL document CHEMBL2424622, “Development of amino-pyrimidine inhibitors of c-Jun N-terminal kinase (JNK): kinase profiling guided optimization of a 1,2,3-benzotriazole lead” (Bioorg Med Chem Lett, 2013).
